Consider twelve molecules from ChEMBL document CHEMBL1221409, “Antioxidant and anti-inflammatory phenylpropanoid derivatives from Calamus quiquesetinervius” (J Nat Prod, 2010).

As a reminder, the IC50 is the concentration at which inhibition is half-maximal.

One series has as its system RAW264.7. Briefly: Antiinflammatory activity against LPS-stimulated mouse RAW264.7 cells assessed as inhibition of NO production after 24 hrs. The series is classed as functional, cell-based. The conditions noted are these: RAW264.7, 24 h. In a few lines:
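RAW 264.7 macrophages were stimulated with LPS in the presence of the test agent for 24 h. Inhibition of NO production was expressed as IC50, with quercetin as the reference.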

Series [1] has as its system Radical scavenging activity. Briefly: Antioxidant activity assessed as DPPH radical scavenging activity after 30 mins by ELISA reader. Type of series: functional. The method, boiled down:
(§1)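 Radical scavenging was tested with Trolox and quercetin as positive controls. Values are from three replicates, reported as means ± SD and expressed as IC50.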
Background: Loss of DPPH colour is used to gauge radical scavenging.

Series [2] is described as follows: Antioxidant activity assessed as hydroxyl radical scavenging activity by chemiluminescence analysis. The series is classed as functional. The method, boiled down: as §1
Series [3] in a line: Antioxidant activity assessed as superoxide radical scavenging activity by chemiluminescence analysis. The series is classed as functional. The method, boiled down:
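Superoxide (·O2−) scavenging was tested with Trolox and quercetin as positive controls. Values are from three replicates, reported as means ± SD.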

Series [4] can be described thus: Cytotoxicity against mouse RAW264.7 cells assessed as cell viability upto 100 uM by MTS assay. To be noted: read-out: Activity. The series is classed as cell-based. In a few lines:
(§2)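 RAW 264.7 cells were incubated 24 h with the agent at various concentrations up to 100 µM, with or without LPS in the medium. Cell viability was read by MTS assay.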
A general note: Tetrazolium assays rely on reduction of a dye to a coloured formazan, in cell work by metabolically active cells.

A short description of series [5]: Cytotoxicity against LPS-stimulated mouse RAW264.7 cells assessed as cell viability upto 100 uM by MTS assay. Type of series: cell-based. The conditions noted are these: LPS-stimulated RAW264.7 cells, read-out: Activity. The method, boiled down: as §2

Take `O=c1c(O)c(-c2ccc(O)c(O)c2)oc2cc(O)cc(O)c12` [QUERCETIN]: in the series with RAW264.7, the IC50 was 34.5 µM.

With `COc1cc(C2Oc3c(OC)cc(/C=C/C=O)cc3C2COC(=O)c2ccc(O)cc2)ccc1O` (configuration not stated), the half-maximal inhibitory concentration (IC50) in series [1] is > 100 µM; in series [2], 19.1 µM; in series [3] it was > 200 µM; in the series with RAW264.7, 69 µM. In addition, the viability in series [4] and in series [5] was > 90% each time.

As to `COc1cc(/C=C/C(=O)OC[C@H]2O[C@@](CO)(O[C@H]3O[C@H](CO)[C@@H](OC(=O)/C=C/c4ccc(O)c(OC)c4)[C@H](O)[C@H]3OC(C)=O)[C@@H](OC(=O)/C=C/c3ccc(O)c(OC)c3)[C@@H]2O)ccc1O`, the concentration for half-maximal inhibition (IC50) in series [1] was 69.1 µM; in series [2], 3.6 µM; in series [3], 184 µM; with RAW264.7, 42.1 µM. Also, the viability in series [4] and in series [5] was > 90% in each case.

As for `Cc1c(C)c2c(c(C)c1O)CCC(C)(C(=O)O)O2` (configuration not stated) [TROLOX], the values for the IC50 in series [1], in series [2] and in series [3] were 32.9 µM, 4.31 µM and 25.3 µM, respectively.

As for `COc1cc([C@H]2Oc3c(OC)cc(/C=C/COC(=O)c4ccc(O)cc4)cc3[C@@H]2COC(=O)c2ccc(O)cc2)ccc1O` [QUIQUESETINERVIUSIN A], the IC50 is 23.7 µM in series [2], > 200 µM in series [3] and 23.4 µM with RAW264.7. In addition, the viability in series [4] and in series [5] was > 90% throughout.

As to `CCO[C@H](c1ccc(O)c(OC)c1)[C@H](COC(=O)c1ccc(O)cc1)Oc1ccc(/C=C/COC(=O)c2ccc(O)cc2)cc1OC` (relative stereo) [QUIQUESETINERVIUSIN C], the 50% inhibitory concentration (IC50) in series [1] is > 100 µM; in series [2] it was 16.6 µM; in series [3], > 200 µM; in the series with RAW264.7, 95.7 µM. The viability in series [4] and in series [5] was > 90% throughout.

Take `COc1cc([C@H](O)[C@H](CO)Oc2c(OC)cc(-c3cc(=O)c4c(O)cc(O)cc4o3)cc2OC)ccc1O` [SALCOLIN B]: the 50% inhibitory concentration (IC50) is > 100 µM in series [1], 13.3 µM in series [2], > 200 µM in series [3] and 29.5 µM in the series on RAW264.7. For the same molecule, the viability in series [4] and in series [5] was > 90% each time.

As to `COc1cc(/C=C/C(=O)OC[C@H]2O[C@@](CO)(O[C@H]3O[C@H](CO)[C@@H](OC(=O)/C=C/c4ccc(O)c(OC)c4)[C@H](O)[C@H]3O)[C@@H](OC(=O)/C=C/c3ccc(O)c(OC)c3)[C@@H]2O)ccc1O`, the IC50 in series [1] was 62.5 µM; in series [2], 6.8 µM; in series [3], > 200 µM; in the series on RAW264.7, 78.1 µM. Moreover, the viability in series [4] and in series [5] was > 90% each time.

As to `COc1cc(/C=C/C(=O)OC[C@H]2O[C@@](CO)(O[C@H]3O[C@H](CO)[C@@H](OC(=O)/C=C/c4ccc(O)cc4)[C@H](O)[C@H]3OC(C)=O)[C@@H](OC(=O)/C=C/c3ccc(O)c(OC)c3)[C@@H]2O)ccc1O`, the concentration for half-maximal inhibition (IC50) in series [1] is 68.4 µM; in series [2], 5.5 µM; in series [3], > 200 µM; in the series with RAW264.7 it was 9.2 µM. Besides, the viability in series [4] and in series [5] was > 90% throughout.

With `COc1cc([C@H]2Oc3c(OC)cc(/C=C/COC(=O)c4ccc(O)cc4)cc3[C@@H]2COC(=O)c2ccc(O)cc2)cc(OC)c1O` [QUIQUESETINERVIUSIN B], the IC50 is 25.7 µM in series [2], > 200 µM in series [3] and 223 µM with RAW264.7. Moreover, the viability in series [4] and in series [5] was > 90% throughout.

In the case of `COc1cc(/C=C/C(=O)OC[C@H]2O[C@@](CO)(O[C@H]3O[C@H](COC(C)=O)[C@@H](OC(=O)/C=C/c4ccc(O)c(OC)c4)[C@H](O)[C@H]3O)[C@@H](OC(=O)/C=C/c3ccc(O)c(OC)c3)[C@@H]2O)ccc1O`, the concentration for half-maximal inhibition (IC50) is 99.6 µM in series [1], 7.4 µM in series [2], > 200 µM in series [3] and 60.3 µM with RAW264.7. In addition, the viability in series [4] and in series [5] was > 90% in each case.

For `COc1cc(/C=C/C(=O)OC[C@H]2O[C@@](CO)(O[C@H]3O[C@H](COC(C)=O)[C@@H](OC(=O)/C=C/c4ccc(O)cc4)[C@H](O)[C@H]3O)[C@@H](OC(=O)/C=C/c3ccc(O)c(OC)c3)[C@@H]2O)ccc1O`, the half-inhibitory concentration (IC50) in series [1] was 64.4 µM; in series [2], 8.4 µM; in series [3], > 200 µM; in the series with RAW264.7 it was 9.5 µM. In addition, the viability in series [4] and in series [5] was > 90% each time.
